According to ChEMBL document CHEMBL4732237, “Discovery of 4-alkoxy-2-aryl-6,7-dimethoxyquinolines as a new class of topoisomerase I inhibitors endowed with potent in vitro anticancer activity” (2021):

The compounds below were run on NCI-H226 (assay: Growth inhibition of human NCI-H226 cells incubated for 48 hrs by sulforhodamine B assay).
Type: functional
Summary of the method: (§1)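 NCI five-dose screen (0.01–100 µM; five concentrations plus control). Cells grown in RPMI 1640/5% FBS/2 mM L-glutamine and preincubated 24 h, with time-zero plates TCA-fixed. Drug exposure 48 h at 37 °C, followed by SRB protein staining and reading at 515 nm. GI50 is the concentration at [(Ti-Tz)/(C-Tz)]×100 = 50.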

SMILES | GI50
COc1cc2nc(-c3ccc(C(F)(F)F)cc3)cc(OCCCN3CCOCC3)c2cc1OC | 406 nM

The compounds below were run on UACC-62 (assay: Growth inhibition of human UACC-62 cells incubated for 48 hrs by sulforhodamine B assay).
Type: functional
Summary of the method: (§2)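 NCI five-dose assay, with drug stocks in DMSO diluted in medium to five concentrations (10-fold or ½-log series). Cells in RPMI 1640/5% FBS were pre-incubated 24 h, and time-zero plates were TCA-fixed at drug addition. After 48 h at 37 °C, cells were TCA-fixed, SRB-stained and read at 515 nm. GI50 is from [(Ti-Tz)/(C-Tz)]×100 = 50, TGI from Ti = Tz, and LC50 from [(Ti-Tz)/Tz]×100 = -50.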

SMILES | GI50
COc1cc2nc(-c3ccc(C(F)(F)F)cc3)cc(OCCCN3CCOCC3)c2cc1OC | 628 nM

The compounds below were run on SF-295 (assay: Growth inhibition of human SF-295 cells incubated for 48 hrs by sulforhodamine B assay).
Type: functional
Summary of the method: as §1

SMILES | GI50
COc1cc2nc(-c3ccc(C(F)(F)F)cc3)cc(OCCCN3CCOCC3)c2cc1OC | 349 nM

The compounds below were run on SK-MEL-28 (assay: Growth inhibition of human SK-MEL-28 cells incubated for 48 hrs by sulforhodamine B assay).
Type: functional
Summary of the method: as §1

SMILES | GI50
COc1cc2nc(-c3ccc(C(F)(F)F)cc3)cc(OCCCN3CCOCC3)c2cc1OC | 1440 nM

These compounds were tested on UO-31 (assay: Growth inhibition of human UO-31 cells incubated for 48 hrs by sulforhodamine B assay).
Type: functional
Summary of the method: as §2

SMILES | GI50
COc1cc2nc(-c3ccc(C(F)(F)F)cc3)cc(OCCCN3CCOCC3)c2cc1OC | 1770 nM

The compounds below were run on OVCAR-3 (assay: Growth inhibition of human OVCAR-3 cells incubated for 48 hrs by sulforhodamine B assay).
Type: functional
Summary of the method: as §1

SMILES | GI50
COc1cc2nc(-c3ccc(C(F)(F)F)cc3)cc(OCCCN3CCOCC3)c2cc1OC | 3730 nM

The compounds below were run on DU-145 (assay: Growth inhibition of human DU-145 cells incubated for 48 hrs by sulforhodamine B assay).
Type: functional
Summary of the method: (§3)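 NCI five-dose screen covering 0.01–100 µM, prepared as 10-fold or ½-log dilutions from DMSO stock. Cells in RPMI 1640 with 5% FBS were exposed for 48 h at 37 °C after 24 h preincubation. Adherent cells were fixed with TCA (final 10%) and suspension cells were settled before fixing. Stain was SRB, read at 515 nm. GI50 = 50% reduction in net protein increase versus control, with Tz taken at drug addition.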

SMILES | GI50
COc1cc2nc(-c3ccc(C(F)(F)F)cc3)cc(OCCCN3CCOCC3)c2cc1OC | 10100 nM

These compounds were tested on HOP-92 (assay: Growth inhibition of human HOP-92 cells incubated for 48 hrs by sulforhodamine B assay).
Type: functional
Summary of the method: as §3

SMILES | GI50
COc1cc2nc(-c3ccc(C(F)(F)F)cc3)cc(OCCCN3CCOCC3)c2cc1OC | 1000 nM

The compounds below were run on TK-10 (assay: Growth inhibition of human TK-10 cells incubated for 48 hrs by sulforhodamine B assay).
Type: functional
Summary of the method: as §2

SMILES | GI50
COc1cc2nc(-c3ccc(C(F)(F)F)cc3)cc(OCCCN3CCOCC3)c2cc1OC | 13900 nM

Each compound was assayed on OVCAR-5 (assay: Growth inhibition of human OVCAR-5 cells incubated for 48 hrs by sulforhodamine B assay).
Type: functional
Summary of the method: as §1

SMILES | GI50
COc1cc2nc(-c3ccc(C(F)(F)F)cc3)cc(OCCCN3CCOCC3)c2cc1OC | 1920 nM

What follows are compounds tested on HCT-116 (assay: Growth inhibition of human HCT-116 cells incubated for 48 hrs by sulforhodamine B assay).
Type: functional
Summary of the method: as §3

SMILES | GI50
COc1cc2nc(-c3ccc(C(F)(F)F)cc3)cc(OCCCN3CCOCC3)c2cc1OC | 583 nM

These compounds were tested on A549 (assay: Growth inhibition of human A549 cells incubated for 48 hrs by sulforhodamine B assay).
Type: functional
Summary of the method: as §3

SMILES | GI50
COc1cc2nc(-c3ccc(C(F)(F)F)cc3)cc(OCCCN3CCOCC3)c2cc1OC | 1040 nM

These compounds were tested on T47D (assay: Growth inhibition of human T47D cells incubated for 48 hrs by sulforhodamine B assay).
Type: functional
Summary of the method: as §2

SMILES | GI50
COc1cc2nc(-c3ccc(C(F)(F)F)cc3)cc(OCCCN3CCOCC3)c2cc1OC | 654 nM

Each compound was assayed on UACC-257 (assay: Growth inhibition of human UACC-257 cells incubated for 48 hrs by sulforhodamine B assay).
Type: functional
Summary of the method: as §2

SMILES | GI50
COc1cc2nc(-c3ccc(C(F)(F)F)cc3)cc(OCCCN3CCOCC3)c2cc1OC | 1670 nM

What follows are compounds tested on OVCAR-8 (assay: Growth inhibition of human OVCAR-8 cells incubated for 48 hrs by sulforhodamine B assay).
Type: functional
Summary of the method: as §1

SMILES | GI50
COc1cc2nc(-c3ccc(C(F)(F)F)cc3)cc(OCCCN3CCOCC3)c2cc1OC | 1950 nM

Each compound was assayed on Malme-3M (assay: Growth inhibition of human Malme-3M cells incubated for 48 hrs by sulforhodamine B assay).
Type: functional
Summary of the method: as §1

SMILES | GI50
COc1cc2nc(-c3ccc(C(F)(F)F)cc3)cc(OCCCN3CCOCC3)c2cc1OC | 1380 nM

These compounds were tested on CAKI-1 (assay: Growth inhibition of human CAKI-1 cells incubated for 48 hrs by sulforhodamine B assay).
Type: functional
Summary of the method: as §3

SMILES | GI50
COc1cc2nc(-c3ccc(C(F)(F)F)cc3)cc(OCCCN3CCOCC3)c2cc1OC | 167 nM

The compounds below were run on NCI-H322M (assay: Growth inhibition of human NCI-H322M cells incubated for 48 hrs by sulforhodamine B assay).
Type: functional
Summary of the method: as §1

SMILES | GI50
COc1cc2nc(-c3ccc(C(F)(F)F)cc3)cc(OCCCN3CCOCC3)c2cc1OC | 10500 nM

What follows are compounds tested on SK-MEL-5 (assay: Growth inhibition of human SK-MEL-5 cells incubated for 48 hrs by sulforhodamine B assay).
Type: functional
Summary of the method: as §1

SMILES | GI50
COc1cc2nc(-c3ccc(C(F)(F)F)cc3)cc(OCCCN3CCOCC3)c2cc1OC | 288 nM

The compounds below were run on MDA-MB-231 (assay: Growth inhibition of human MDA-MB-231 cells incubated for 48 hrs by sulforhodamine B assay).
Type: functional
Summary of the method: as §3

SMILES | GI50
COc1cc2nc(-c3ccc(C(F)(F)F)cc3)cc(OCCCN3CCOCC3)c2cc1OC | 498 nM

The compounds below were run on NCI-H460 (assay: Growth inhibition of human NCI-H460 cells incubated for 48 hrs by sulforhodamine B assay).
Type: functional
Summary of the method: as §1

SMILES | GI50
COc1cc2nc(-c3ccc(C(F)(F)F)cc3)cc(OCCCN3CCOCC3)c2cc1OC | 639 nM

These compounds were tested on HCC 2998 (assay: Growth inhibition of human HCC 2998 cells incubated for 48 hrs by sulforhodamine B assay).
Type: functional
Summary of the method: as §3

SMILES | GI50
COc1cc2nc(-c3ccc(C(F)(F)F)cc3)cc(OCCCN3CCOCC3)c2cc1OC | 1410 nM
